Measurements: PubChem BioAssay
Activity calls are given as the source filed them.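 How the source made its calls, unless noted: active means viability at or below 30% in both replicate assays; inconclusive means viability at or below 30% in just one of the two assays; inactive means the rest.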

Assays:
[1] = Her2 expression decrease, cell viability multiplex – SKBR3 breast tumor cells, AlphaScreen, ATP viability, primary screen (AID 461;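 active means Her2 level under about 52% in both replicate screens, with viability over 70% of control, limit read from the data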;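 on Her2 level: lower value means less Her2 protein in the cells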;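 on viability: percent of carrier control wells set as 100% viability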); settings: SKBR3 Her2 protein level, 18-24 h, measured here: SKBR3 viability, ATP luminescence, at 10 µM
[2] = target: Receptor tyrosine-protein kinase erbB-2 (Homo sapiens) (UniProt P04626); assay: as above; settings: 18-24 h, at 10 µM, stronger effect = lower value
[3] = reduced viability of SK-BR-3 breast cancer cells – cell-based, 24 h, human, pilot screen (AID 572;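 active means viability at or below 10% of carrier control in both of two separate runs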;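 further: compound exposure lasted between 18 and 24 h rather than exactly 24 h; 100% = carrier-treated control wells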); settings: SK-BR-3 viability, CellTiter-Glo luminescence, at 10 µM, stronger effect = lower value
[4] = HUVEC growth inhibition – cell-based, human, primary screen (AID 575); settings: HUVEC proliferation, CellTiter-Glo luminescence, 72 h; at 10 µM; stronger effect = lower value;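 further: 100% = median of untreated cell wells with 0.1% DMSO on each plate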
Method in brief: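 Test system – primary HUVEC, no more than 12 passages · Dosing – one dose, 10 µM final, 0.1% DMSO · Times – 72 h treatment at 37 °C · Measured by – ATP-based CellTiter-Glo luminescent read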

[5] = H69AR cell proliferation blockers – human, duplicate replicates, primary screen (AID 580;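 active means viability at or under a set limit in both replicates, limit being median viability minus 3 SD, cut at about 48% in these data, passing the limit was not always enough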;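 further: 100% = mean luminescence of untreated wells and 0% = no signal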); settings: H69AR lung tumor cells viability, ATP luminescence, 72 h; at 10 µM; stronger effect = lower value
[6] = MRP1 drug-resistance reversers in H69AR cells – cell-based, doxorubicin co-treatment, pilot screen (AID 601;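 active means viability loss from added drug above about 55%, and viability with drug at most 40%, in both replicates, limit read from the data, passing the limit was not always enough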); settings: CellTiter-Glo, 72 h, at 10 µM; for differential viability (reversal): stronger effect = higher value
[7] = yeast transport mutant growth inhibition pilot in 384-well plates, post-Golgi transport modulator project (AID 636; in the data active means inhibition above about 31%); settings: absorbance 615 nm, about 18 h, stronger effect = higher value
[8] = growth suppression of yeast trafficking mutant, preliminary HTS, modulators of trafficking downstream of Golgi apparatus project, 1536-format plate, OD 615 nm (AID 637; in the data active means inhibition above about 30%); settings: yeast transport mutant growth, absorbance 615 nm, 18 h; stronger effect = higher value
[9] = H69AR cells + 2 uM doxorubicin, measured here: viability with 2 uM doxorubicin, stronger effect = lower value
[10] = H69AR cells, compound alone cytotoxicity

Sequence of Receptor tyrosine-protein kinase erbB-2 (Homo sapiens) (P04626 whole entry, looked up): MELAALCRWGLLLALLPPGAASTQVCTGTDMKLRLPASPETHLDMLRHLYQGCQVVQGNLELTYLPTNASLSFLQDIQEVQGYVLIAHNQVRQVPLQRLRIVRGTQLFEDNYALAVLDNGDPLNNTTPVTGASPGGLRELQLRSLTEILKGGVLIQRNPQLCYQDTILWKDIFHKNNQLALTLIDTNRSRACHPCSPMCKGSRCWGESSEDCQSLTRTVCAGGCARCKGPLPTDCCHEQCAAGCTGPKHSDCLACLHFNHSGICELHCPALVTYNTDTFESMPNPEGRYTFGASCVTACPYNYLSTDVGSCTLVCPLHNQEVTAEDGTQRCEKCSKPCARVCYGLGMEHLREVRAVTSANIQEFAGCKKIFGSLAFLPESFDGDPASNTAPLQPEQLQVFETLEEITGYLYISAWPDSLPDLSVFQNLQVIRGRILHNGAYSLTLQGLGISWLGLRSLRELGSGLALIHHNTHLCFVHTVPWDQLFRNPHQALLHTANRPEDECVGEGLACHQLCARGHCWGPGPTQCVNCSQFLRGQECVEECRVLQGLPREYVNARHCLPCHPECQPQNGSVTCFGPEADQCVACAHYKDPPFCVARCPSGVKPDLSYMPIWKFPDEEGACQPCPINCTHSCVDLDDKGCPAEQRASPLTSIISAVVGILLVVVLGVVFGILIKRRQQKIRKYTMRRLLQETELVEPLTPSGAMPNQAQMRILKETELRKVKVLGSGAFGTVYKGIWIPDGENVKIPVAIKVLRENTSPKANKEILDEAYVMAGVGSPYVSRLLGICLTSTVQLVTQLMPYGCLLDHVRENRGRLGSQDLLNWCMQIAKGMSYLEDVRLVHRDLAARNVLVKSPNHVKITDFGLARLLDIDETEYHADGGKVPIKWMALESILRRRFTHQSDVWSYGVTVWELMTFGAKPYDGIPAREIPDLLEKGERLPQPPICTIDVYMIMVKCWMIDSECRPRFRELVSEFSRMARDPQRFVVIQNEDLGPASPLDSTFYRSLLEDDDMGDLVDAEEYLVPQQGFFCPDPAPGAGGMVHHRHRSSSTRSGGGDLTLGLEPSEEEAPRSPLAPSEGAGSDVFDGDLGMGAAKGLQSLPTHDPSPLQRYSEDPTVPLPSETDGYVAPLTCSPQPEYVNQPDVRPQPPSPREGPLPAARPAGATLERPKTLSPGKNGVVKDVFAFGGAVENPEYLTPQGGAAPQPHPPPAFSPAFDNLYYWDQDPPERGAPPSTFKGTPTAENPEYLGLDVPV

## COc1cccc(OC)c1OCCNCCO
[1]
  viability: 126%
[2]
  Her2 level: 98% (inactive)
[3]
  viability: 126% (inactive)
[4]
  viability: 85.7% (inactive)
[5]
  viability: 96% (inactive)
[6]; H69AR cells + 2 uM doxorubicin
  differential viability (reversal): 11.2% (inactive)
[6]; [9]
  viability: 84.8%
[6]; [10]
  viability: 96%
[7]
  inhibition: -1.82% (inactive)
[8]
  inhibition: 0.33% (inactive)

## CCN(CC)C(=O)CSc1nc2ccccc2c(=O)n1CCC(=O)NCc1ccc(F)cc1
[1]
  viability: 93%
[2]
  Her2 level: 105% (inactive)
[3]
  viability: 93% (inactive)
[4]
  viability: 98.3% (inactive)
[5]
  viability: 92.7% (inactive)
[6]; H69AR cells + 2 uM doxorubicin
  differential viability (reversal): 3.08% (inactive)
[6]; [9]
  viability: 89.6%
[6]; [10]
  viability: 92.7%
[7]
  inhibition: 4.34% (inactive)
[8]
  inhibition: 20.2% (inactive)

## CC(NC(=O)Nc1ccccc1)C(c1cccs1)N1CCOCC1 (stereo not given)
[1]
  viability: 108%
[2]
  Her2 level: 107% (inactive)
[3]
  viability: 108% (inactive)
[4]
  viability: 99.5% (inactive)
[5]
  viability: 110% (inactive)
[6]; H69AR cells + 2 uM doxorubicin
  differential viability (reversal): 16.3% (inactive)
[6]; [9]
  viability: 93.5%
[6]; [10]
  viability: 110%
[7]
  inhibition: -0.38% (inactive)
[8]
  inhibition: 4.83% (inactive)

## Cc1nn(C)c(C)c1CN(C)C(=O)c1cc2nc(-c3ccco3)cc(C(F)(F)F)n2n1
[1]
  viability: 77%
[2]
  Her2 level: 94.5% (inactive)
[3]
  viability: 77% (inactive)
[4]
  viability: 109% (inactive)
[5]
  viability: 86.6% (inactive)
[6]; H69AR cells + 2 uM doxorubicin
  differential viability (reversal): 0.655% (inactive)
[6]; [9]
  viability: 85.9%
[6]; [10]
  viability: 86.6%
[7]
  inhibition: 1.67% (inactive)
[8]
  inhibition: -9.33% (inactive)

## Fc1ccc(-n2c(Cc3ccccc3)nnc2SCc2nc(-c3cccs3)no2)cc1
[1]
  viability: 99.5%
[2]
  Her2 level: 92.5% (inactive)
[3]
  viability: 99.5% (inactive)
[4]
  viability: 73.1% (inactive)
[5]
  viability: 94.1% (inactive)
[6]; H69AR cells + 2 uM doxorubicin
  differential viability (reversal): 17.9% (inactive)
[6]; [9]
  viability: 76.2%
[6]; [10]
  viability: 94.1%
[7]
  inhibition: -3.73% (inactive)
[8]
  inhibition: -0.98% (inactive)

## COc1ccc(C)cc1-n1nnnc1SCC(=O)Nc1cc(C)on1
[1]
  viability: 95%
[2]
  Her2 level: 85% (inactive)
[3]
  viability: 95% (inactive)
[4]
  viability: 78.6% (inactive)
[5]
  viability: 90.6% (inactive)
[6]; H69AR cells + 2 uM doxorubicin
  differential viability (reversal): 4.68% (inactive)
[6]; [9]
  viability: 85.9%
[6]; [10]
  viability: 90.6%
[7]
  inhibition: -2.6% (inactive)
[8]
  inhibition: -0.63% (inactive)

## N#Cc1c(NC(=O)CSc2nnnn2C2CCCC2)sc2c1CCCC2
[1]
  viability: 82.5%
[2]
  Her2 level: 85% (inactive)
[3]
  viability: 82.5% (inactive)
[4]
  viability: 94.6% (inactive)
[5]
  viability: 69.9% (inactive)
[6]; H69AR cells + 2 uM doxorubicin
  differential viability (reversal): 1.64% (inactive)
[6]; [9]
  viability: 68.2%
[6]; [10]
  viability: 69.9%
[7]
  inhibition: -0.53% (inactive)
[8]
  inhibition: 0.16% (inactive)

## CCC(C)(C(=O)NC1CCCCC1)N(Cc1ccco1)C(=O)c1ccc2c(c1)OCO2 (stereo not given)
[1]
  viability: 92.5%
[2]
  Her2 level: 89% (inactive)
[3]
  viability: 92.5% (inactive)
[4]
  viability: 82.3% (inactive)
[5]
  viability: 83.4% (inactive)
[6]; H69AR cells + 2 uM doxorubicin
  differential viability (reversal): 3.06% (inactive)
[6]; [9]
  viability: 80.3%
[6]; [10]
  viability: 83.4%
[7]
  inhibition: -1.82% (inactive)
[8]
  inhibition: -7.05% (inactive)

## CCSc1oc(-c2cccs2)nc1S(=O)(=O)c1ccccc1
[1]
  viability: 93.5%
[2]
  Her2 level: 104% (inactive)
[3]
  viability: 93.5% (inactive)
[4]
  viability: 59.9% (inactive)
[5]
  viability: 82% (inactive)
[6]; H69AR cells + 2 uM doxorubicin
  differential viability (reversal): 5.72% (inactive)
[6]; [9]
  viability: 76.3%
[6]; [10]
  viability: 82%
[7]
  inhibition: -5.33% (inactive)
[8]
  inhibition: 1.83% (inactive)

## CCCOc1ccc(/C(O)=C2/C(=O)C(=O)N(CCCOC)C2c2ccncc2)cc1 (stereo not given)
[1]
  viability: 98%
[2]
  Her2 level: 84% (inactive)
[3]
  viability: 98% (inactive)
[4]
  viability: 110% (inactive)
[5]
  viability: 94.5% (inactive)
[6]; H69AR cells + 2 uM doxorubicin
  differential viability (reversal): 7.81% (inactive)
[6]; [9]
  viability: 86.7%
[6]; [10]
  viability: 94.5%
[7]
  inhibition: -9.46% (inactive)
[8]
  inhibition: 3.67% (inactive)

## COc1ccc2c(CC(=O)Nc3nnc(C4CC4)s3)coc2c1
[1]
  viability: 120%
[2]
  Her2 level: 81% (inactive)
[3]
  viability: 120% (inactive)
[4]
  viability: 89.4% (inactive)
[5]
  viability: 99.4% (inactive)
[6]; H69AR cells + 2 uM doxorubicin
  differential viability (reversal): 5.3% (inactive)
[6]; [9]
  viability: 94.1%
[6]; [10]
  viability: 99.4%
[7]
  inhibition: -7.26% (inactive)
[8]
  inhibition: -1.9% (inactive)

## COC(=O)[C@@H](NC(=O)NCc1ccccc1Cl)C(C)C
[1]
  viability: 95%
[2]
  Her2 level: 123% (inactive)
[3]
  viability: 95% (inactive)
[4]
  viability: 84.9% (inactive)
[5]
  viability: 94.4% (inactive)
[6]; H69AR cells + 2 uM doxorubicin
  differential viability (reversal): -1.47% (inactive)
[6]; [9]
  viability: 95.9%
[6]; [10]
  viability: 94.4%
[7]
  inhibition: -1.17% (inactive)
[8]
  inhibition: -9.5% (inactive)

## Cc1ccc(/C=N/n2nnnc2N)o1
[1]
  viability: 93%
[2]
  Her2 level: 88% (inactive)
[3]
  viability: 93% (inactive)
[4]
  viability: 111% (inactive)
[5]
  viability: 95.1% (inactive)
[6]; H69AR cells + 2 uM doxorubicin
  differential viability (reversal): 10.6% (inactive)
[6]; [9]
  viability: 84.5%
[6]; [10]
  viability: 95.1%
[7]
  inhibition: -8.38% (inactive)
[8]
  inhibition: -10.5% (inactive)

## CCC(=O)N1CCNC(=O)C1CC(=O)Nc1ccc(C)c(Cl)c1 (stereo not given)
[1]
  viability: 97%
[2]
  Her2 level: 122% (inactive)
[3]
  viability: 97% (inactive)
[4]
  viability: 94.2% (inactive)
[5]
  viability: 95.8% (inactive)
[6]; H69AR cells + 2 uM doxorubicin
  differential viability (reversal): 4.98% (inactive)
[6]; [9]
  viability: 90.8%
[6]; [10]
  viability: 95.8%
[7]
  inhibition: -2.8% (inactive)
[8]
  inhibition: -0.48% (inactive)

## COc1ccc(S(=O)(=O)N2CCC(C(=O)c3ccc4c(c3)OCCO4)CC2)cc1
[1]
  viability: 88.5%
[2]
  Her2 level: 108% (inactive)
[3]
  viability: 88.5% (inactive)
[4]
  viability: 61.7% (inactive)
[5]
  viability: 91.5% (inactive)
[6]; H69AR cells + 2 uM doxorubicin
  differential viability (reversal): 7.49% (inactive)
[6]; [9]
  viability: 84%
[6]; [10]
  viability: 91.5%
[7]
  inhibition: -1.95% (inactive)
[8]
  inhibition: -8.69% (inactive)
